Sampled rows, rich in hits. Any-hit rate of the full collection: about 1.3%.
DAGLB inh: blocks human DAGLB lipase activity; HEK293T DAGLB membrane lysate, EnzChek fluorogenic substrate; inhibition, % at 5.17 µM; actives 0.059% (n = 340,000); AID 504411; in the data active means inhibition above about 34%
Target sequence (Q8NCG7 whole entry, looked up): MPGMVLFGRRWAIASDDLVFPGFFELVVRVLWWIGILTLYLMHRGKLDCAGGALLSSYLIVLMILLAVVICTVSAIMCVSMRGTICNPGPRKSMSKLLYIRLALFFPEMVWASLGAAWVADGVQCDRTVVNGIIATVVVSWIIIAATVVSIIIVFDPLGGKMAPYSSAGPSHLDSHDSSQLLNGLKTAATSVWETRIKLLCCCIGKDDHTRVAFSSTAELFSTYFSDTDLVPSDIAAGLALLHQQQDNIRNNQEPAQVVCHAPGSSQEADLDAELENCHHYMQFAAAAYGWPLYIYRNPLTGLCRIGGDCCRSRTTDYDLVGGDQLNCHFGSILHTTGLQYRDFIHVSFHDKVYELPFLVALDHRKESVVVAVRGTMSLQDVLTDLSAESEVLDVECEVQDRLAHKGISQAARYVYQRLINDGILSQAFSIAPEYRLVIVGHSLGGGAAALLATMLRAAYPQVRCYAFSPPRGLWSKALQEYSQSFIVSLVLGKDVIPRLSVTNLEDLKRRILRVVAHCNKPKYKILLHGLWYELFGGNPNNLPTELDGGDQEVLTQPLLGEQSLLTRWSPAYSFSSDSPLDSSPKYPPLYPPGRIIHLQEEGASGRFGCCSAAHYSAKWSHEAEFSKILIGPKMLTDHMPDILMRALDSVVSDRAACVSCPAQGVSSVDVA
hiPSC survival: increases survival of single human iPS cells | hiPSC single-cell survival, ATPlite luminescence; 100% = ROCK inhibitor wells, 0% = DMSO | AID 602274 | survival enhancement, % at 20 µM | actives 0.044% (n = 360,000); in the data active means survival enhancement above about 18%;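 further: cells exposed to compounds for 16 hours before the ATP read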
SKN-1 inh: blocks SKN-1 activity in C. elegans. C. elegans VP596 Pgst-4::GFP/RFP ratio, acrylamide-induced, 24 h. actives 0.49% (n = 360,000). inhibition, % at 21.8 µM;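 active means interference check ratio from 0.5 to 1.5 plus GFP to RFP signal ratio inhibition reaching or exceeding a fixed threshold, cut at about 30% in these data, passing the limit was not always enough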
FAS TE block: FAS thioesterase (human) inhibition; P49327; recombinant FAS-TE, OMFH fluorogenic substrate, fluorescence endpoint; inhibition, % at 15 µM; actives 0.67% (n = 360,000); AID 602261;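 active means compounds whose normalised, plate-corrected inhibition of enzyme fluorescence in the single-dose primary screen is 50% or more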
MT1-MMP act inh: inhibitors of human MT1-MMP activation. P50281. HT1080 RFP-PRO-GFP cells, GFP/RFP ratio fluorescence, overnight; percent of plate control window, DMSO zero. GFP/RFP ratio change, % at 20 µM. actives 0.061% (n = 360,000);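 active means GFP/RFP ratio change of at least 30% with cell ATP level not reduced by more than half and red fluorescence within 50% of control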
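Assay system: HT1080 RFP-PRO-GFP cells | Dosing: 20 µM single dose, 1% DMSO | Incubation: Cells overnight before dosing, compound overnight, 37 °C, 5% CO2 | Evaluation: GFP/RFP fluorescence ratio | Control set: DMSO-only wells and HT1080 RFP-L50D-GFP cell wells as references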
FAS-TE inh conf: FAS thioesterase (human) inhibition, confirmation; recombinant FAS-TE, OMFH fluorogenic substrate, fluorescence; shares compounds with FAS TE block; inhibition, % at 15 µM; AID 624325; actives 45% (n = 2,300);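 active means compounds inhibiting the enzyme by at least 50% at 15 µM in any one of the replicates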
Large screens that a line does not name were inactive (follow-up assays come after a bar, where shown).

COc1ccc(N(C(=O)CCl)C(C(=O)NCCc2ccccc2)c2cccs2)cc1Cl (centres undefined)	FAS TE block 64 | FAS-TE inh conf 33
CCN1C(=O)[C@H]2[C@@H](c3ccc(C)cc3)N3C(=O)N(c4ccc(OC)cc4)C(=O)[C@@]3(Cc3ccccc3)[C@H]2C1=O	none
N#CC(c1ccccc1)c1ccc2c(C(F)(F)F)cc(C(F)(F)F)nc2n1 (centres undefined)	none
COc1cc2ncc(S(=O)(=O)c3ccccc3)c(N3CCC4(CC3)OCCO4)c2cc1OC	FAS TE block 81.7 | FAS-TE inh conf 82.3
Cc1ccc(NC(=S)NCc2ccccc2)cc1[N+](=O)[O-]	FAS TE block 64 | FAS-TE inh conf inactive
CN(C)C(=O)c1cccc(-c2cnc3c(NC=O)cc(-c4ccccc4F)cn23)c1	none (no result: DAGLB inh)
CCOc1cc(OCC)cc(C(=O)N2CCC[C@@H]2C(=O)N2CCC[C@H]2C(=O)NCc2ccncc2)c1	none (no result: DAGLB inh)
Nc1nc(N)c2c(ccc3c2ccn3Cc2cccc([N+](=O)[O-])c2)n1	none (no result: DAGLB inh)
Clc1ccc(SCc2cc(Cl)nc(-c3ccccc3)n2)cc1	none
O=C(Nc1ccccc1Cl)c1ccc2c(=O)n3c(nc2c1)CCC3	none
Cc1ccc(Cl)cc1N1CCN(C(=O)C2CCN(S(=O)(=O)c3cccnc3)CC2)CC1	FAS TE block 50 | FAS-TE inh conf inactive
CCCC(=O)N1CCC1(C)C(=O)NS(=O)(=O)c1ccccc1Cl (centres undefined)	none (no result: DAGLB inh)
Cc1cccc(OC(=O)Nc2ccc(C(=O)O)c(O)c2)c1	none
Cn1cc([N+](=O)[O-])c(C(=O)Nc2ccc(C3CCCCC3)cc2)n1	FAS TE block 52 | FAS-TE inh conf inactive
Clc1ccc(-c2cn(-c3nc4ccccc4s3)nn2)cc1	none (no result: DAGLB inh)
CN1CCN(C(=O)c2ccc(-c3cnc4cccnn34)cc2)CC1	none (no result: DAGLB inh)
CC[C@]12c3[nH]c4ccccc4c3CCN1C(=O)C(CC(=O)NCCCN(C)C)C[C@@H]2C(=O)N1CCN(C(=O)C2CC2)CC1 (some centres undefined)	none
O=C(Nc1ccc(N2CCN(C(=O)c3ccccc3)CC2)cc1)c1cc([N+](=O)[O-])ccc1N1CCOCC1	none
C[C@H]1CCCCO[C@@H](CN(C)S(=O)(=O)c2ccc(F)cc2)[C@@H](C)CN([C@@H](C)CO)C(=O)c2cc(NC(=O)Nc3ccc4c(c3)OCO4)ccc2O1	none
O=c1c2ccccc2c(C=Nc2cccc(S(=O)(=O)NC3=NCCCCC3)c2)c(O)n1Cc1ccccc1	FAS TE block 65 | FAS-TE inh conf inactive
Cc1ccc(C2CC(c3ccc(Br)cc3)=NN2C(=O)CSC2=NN3CCCC(=O)N=C3S2)cc1 (centres undefined)	FAS TE block 54 | FAS-TE inh conf inactive
CC(C)c1ccc(NC(=O)c2cc([N+](=O)[O-])ccc2N2CCOCC2)cc1	FAS TE block 74 | FAS-TE inh conf inactive
COc1ccc(F)cc1-c1cc(C(=O)NCc2ccc(C(F)(F)F)cc2)[nH]n1	FAS TE block 53 (no result: DAGLB inh) | FAS-TE inh conf inactive
Cc1ccc(O)c(NC(=O)c2cc([N+](=O)[O-])ccc2Cl)c1	FAS TE block 54 | FAS-TE inh conf 60
Cc1ccc(NC(=O)N(Cc2ccc3c(c2)OCO3)Cc2cc3cc4c(cc3[nH]c2=O)OCCO4)cc1	FAS TE block 75 | FAS-TE inh conf inactive
COCCNC(=O)C1(C)CCCN(Cc2ccc(-n3ccnc3)cc2)C1 (centres undefined)	none (no result: DAGLB inh)
O=C(CSc1ccc([N+](=O)[O-])cn1)Nc1cc(C(F)(F)F)ccc1N1CCOCC1	FAS TE block 56 | FAS-TE inh conf inactive
Cc1ccc([N+](=O)[O-])cc1NC(=S)NCCc1ccccc1	FAS TE block 56 | FAS-TE inh conf 71
CC(=O)Nc1cccc(NC(=O)c2cc([N+](=O)[O-])ccc2N2CCCCC2)c1	none
Cc1c(CCOC(=O)CC23CC4CC(CC(C4)C2)C3)sc[n+]1CC(=O)c1ccccc1	none
Cc1ccc(C(=O)O/N=C(\N)Cc2cccs2)cc1[N+](=O)[O-]	FAS TE block 61.6 | FAS-TE inh conf 76.3
Cc1ccc(NC(=O)c2cc(-c3cc(Cl)ccc3C)n[nH]2)cc1NS(C)(=O)=O	none (no result: DAGLB inh)
Cn1c(=O)c(C#N)c(-c2ccc(F)cc2)c2cc(C(=O)c3cc(Cl)cc(Cl)c3O)cnc21	FAS TE block 54 | FAS-TE inh conf inactive
Cc1ccc(N2C(=O)C3CC(c4ccccc4)=C4C5C=CC(C6C(=O)N(c7ccc(C)cc7C)C(=O)C56)C4C3C2=O)c(C)c1 (centres undefined)	FAS TE block 100 | FAS-TE inh conf 44
CC(=O)c1cccc(-c2ccnc3c2CC(C(=O)Nc2ccc(C(C)C)cc2)O3)c1 (centres undefined)	FAS TE block 54.7 (no result: DAGLB inh) | FAS-TE inh conf 59.5
COc1ccc(-c2c(C#N)sc(C(N)=O)c2-c2ccc(OC)cc2)cc1	FAS TE block 60.5 | FAS-TE inh conf inactive
O=S(=O)(c1ccccc1)n1ccc(-c2cnc(-c3ccccc3)s2)n1	FAS TE block 63 | FAS-TE inh conf 58
CC1(C)CC(=O)C(C(C2=C(O)CC(C)(C)CC2=O)c2ccc(O)c([N+](=O)[O-])c2)=C(O)C1	none
O=C(O)/C=C/C(=O)Nc1ccccc1C(=O)OCC(=O)c1ccc2c(c1)OCCO2	none
CC(=O)[C@@H]1[C@@H]2C(=O)N(c3ccccc3F)C(=O)[C@@H]2[C@H]2c3ccccc3C=NN12	none (no result: DAGLB inh)
Cc1c([N+](=O)[O-])cnc(Sc2ccccc2)c1[N+](=O)[O-]	FAS TE block 60 | FAS-TE inh conf inactive
Cc1sc(N2CCN(S(=O)(=O)c3ccc4c(c3)NC(=O)CO4)CC2)nc1-c1ccccc1	FAS TE block 70.5 | FAS-TE inh conf 68.2
CCN1C(=O)[C@H]2[C@@H](c3ccc(C)cc3)N3C(=O)N(c4ccccc4)C(=O)[C@@]3(Cc3ccc(Cl)cc3)[C@H]2C1=O	FAS TE block 62.9 | FAS-TE inh conf inactive
Nc1ccc2c3c(ccc([N+](=O)[O-])c13)CC2	none
Cc1ccc(N2C(=O)C3CC(c4ccccc4)=C4C5C=CC(C6C(=O)N(c7ccc(C)cc7)C(=O)C56)C4C3C2=O)cc1 (centres undefined)	FAS TE block 85 | FAS-TE inh conf inactive
CCN(CC)c1ccc(C(=O)OCC(=O)N(C)Cc2ccccc2)cc1	none

Screens deposited in PubChem BioAssay by several laboratories.
